In assay [1] the target is T1, Sodium channel alpha subunits; brain (Types I, II, III) (Rattus norvegicus, UniProt P04775+P04774+P08104). In words: Inhibitory effect against veratridine-induced glutamate release from rat brain slices. It is filed as functional. Summed up: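 Cross-chopped 0.2 mm slices of Chbb:Thom rat cortex or striatum preincubated 45 min at 37 °C in oxygenated Krebs–Henseleit buffer pH 7.4 with glucose, EDTA and ascorbate. Then 15 min with or without 3 μM veratridine, drug present throughout. After centrifugation, supernatant glutamate measured by HPLC with fluorimetric detection; protein by Coomassie.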

Assay [2] addresses T2, Sodium channel alpha subunits; brain (Types I, II, III) (Rattus norvegicus) (UniProt P04775+P04774+P08104). In words: Percent inhibition of veratridine-induced glutamate release in rat brain slices at 10000 nmol/L. The class given is functional, tissue-based.
The species entered for assay [3] is Mus musculus. Put plainly: Ability to block convulsions in the maximal electroshock test (MES) in mice. The class given is functional. Summed up:
(§1)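 Male OF1 mice, groups of 10, given several doses sc; electroshock 20 mA/50 Hz/200 ms through eye electrodes 15 min after injection. Score is the percentage of animals free of tonic convulsions. ID50 for inhibition of tonic seizures obtained by log-probit analysis over three to four doses.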
(The maximal electroshock test induces tonic seizures with an electrical stimulus.)

Assay [4] concerns the target T1, Sodium channel alpha subunits; brain (Types I, II, III). Put plainly: Displacement of [3H]BTX from sodium channel of rat cerebral cortex synaptosomes. It is filed as subcellular. Summed up: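 Synaptosomal membranes from rat cerebral cortex incubated 1 h at 37 °C with 1 nmol/L [3H]BTX-B in choline Cl/HEPES-Tris buffer pH 7.4 containing glucose, KCl and MgSO4, plus scorpion venom. Nonspecific binding defined with 100 μmol/L aconitine. Stopped by vacuum filtration through glass fiber and two buffer washes.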
For orientation: Loss of bound radioactivity is the signal in a displacement assay; it reports binding, not function.

In assay [5] the target is T2, Sodium channel alpha subunits; brain (Types I, II, III) (Rattus norvegicus). In words: Percent inhibition of [3H]BTX displacement at 10000 nmol/L. It is filed as protein assay.
The species named for assay [6] is Mus musculus. Put plainly: Percent of mice that did not develop tonic convulsion in the maximal electroshock test (MES). The class given is functional. In outline: as §1
Assay [7] deals with T1, Sodium channel alpha subunits; brain (Types I, II, III). Put plainly: Displacement of [3H]-TTX from sodium channel of rat cerebral cortex synaptosomes. It is filed as subcellular.
Assay [8] has as its target T3, Voltage-gated L-type calcium channel (Rattus norvegicus, UniProt P22002+Q02485+P27732). Put plainly: Displacement of diltiazem from L-type calcium channel binding site. The class given is protein assay.
Assay [9] has as its target T3, Voltage-gated L-type calcium channel. In words: Displacement of verapamil from L-type calcium channel binding site. It is filed as protein assay.
Assay [10] shares this target. Put plainly: Displacement of dihydropyridine (DHP) from the L-type calcium channel binding site. The class given is protein assay.
The target is the same in assay [11]. In words: Displacement of DHP from L-type calcium channel binding site. It is filed as protein assay.
The species entered for assay [12] is Mus musculus. Put plainly: Ability to block convulsions in the maximal electroshock test(MES) in mice. The conditions noted are these: read-out: ID50 (the source's name). The class given is functional. In outline:
as §1

[13] abbreviates: read-out: ID50 (the source's name).

Where only a bound is given, the exact number is not on record here.

T2 sequence (P04775 whole entry, looked up, other chains not shown): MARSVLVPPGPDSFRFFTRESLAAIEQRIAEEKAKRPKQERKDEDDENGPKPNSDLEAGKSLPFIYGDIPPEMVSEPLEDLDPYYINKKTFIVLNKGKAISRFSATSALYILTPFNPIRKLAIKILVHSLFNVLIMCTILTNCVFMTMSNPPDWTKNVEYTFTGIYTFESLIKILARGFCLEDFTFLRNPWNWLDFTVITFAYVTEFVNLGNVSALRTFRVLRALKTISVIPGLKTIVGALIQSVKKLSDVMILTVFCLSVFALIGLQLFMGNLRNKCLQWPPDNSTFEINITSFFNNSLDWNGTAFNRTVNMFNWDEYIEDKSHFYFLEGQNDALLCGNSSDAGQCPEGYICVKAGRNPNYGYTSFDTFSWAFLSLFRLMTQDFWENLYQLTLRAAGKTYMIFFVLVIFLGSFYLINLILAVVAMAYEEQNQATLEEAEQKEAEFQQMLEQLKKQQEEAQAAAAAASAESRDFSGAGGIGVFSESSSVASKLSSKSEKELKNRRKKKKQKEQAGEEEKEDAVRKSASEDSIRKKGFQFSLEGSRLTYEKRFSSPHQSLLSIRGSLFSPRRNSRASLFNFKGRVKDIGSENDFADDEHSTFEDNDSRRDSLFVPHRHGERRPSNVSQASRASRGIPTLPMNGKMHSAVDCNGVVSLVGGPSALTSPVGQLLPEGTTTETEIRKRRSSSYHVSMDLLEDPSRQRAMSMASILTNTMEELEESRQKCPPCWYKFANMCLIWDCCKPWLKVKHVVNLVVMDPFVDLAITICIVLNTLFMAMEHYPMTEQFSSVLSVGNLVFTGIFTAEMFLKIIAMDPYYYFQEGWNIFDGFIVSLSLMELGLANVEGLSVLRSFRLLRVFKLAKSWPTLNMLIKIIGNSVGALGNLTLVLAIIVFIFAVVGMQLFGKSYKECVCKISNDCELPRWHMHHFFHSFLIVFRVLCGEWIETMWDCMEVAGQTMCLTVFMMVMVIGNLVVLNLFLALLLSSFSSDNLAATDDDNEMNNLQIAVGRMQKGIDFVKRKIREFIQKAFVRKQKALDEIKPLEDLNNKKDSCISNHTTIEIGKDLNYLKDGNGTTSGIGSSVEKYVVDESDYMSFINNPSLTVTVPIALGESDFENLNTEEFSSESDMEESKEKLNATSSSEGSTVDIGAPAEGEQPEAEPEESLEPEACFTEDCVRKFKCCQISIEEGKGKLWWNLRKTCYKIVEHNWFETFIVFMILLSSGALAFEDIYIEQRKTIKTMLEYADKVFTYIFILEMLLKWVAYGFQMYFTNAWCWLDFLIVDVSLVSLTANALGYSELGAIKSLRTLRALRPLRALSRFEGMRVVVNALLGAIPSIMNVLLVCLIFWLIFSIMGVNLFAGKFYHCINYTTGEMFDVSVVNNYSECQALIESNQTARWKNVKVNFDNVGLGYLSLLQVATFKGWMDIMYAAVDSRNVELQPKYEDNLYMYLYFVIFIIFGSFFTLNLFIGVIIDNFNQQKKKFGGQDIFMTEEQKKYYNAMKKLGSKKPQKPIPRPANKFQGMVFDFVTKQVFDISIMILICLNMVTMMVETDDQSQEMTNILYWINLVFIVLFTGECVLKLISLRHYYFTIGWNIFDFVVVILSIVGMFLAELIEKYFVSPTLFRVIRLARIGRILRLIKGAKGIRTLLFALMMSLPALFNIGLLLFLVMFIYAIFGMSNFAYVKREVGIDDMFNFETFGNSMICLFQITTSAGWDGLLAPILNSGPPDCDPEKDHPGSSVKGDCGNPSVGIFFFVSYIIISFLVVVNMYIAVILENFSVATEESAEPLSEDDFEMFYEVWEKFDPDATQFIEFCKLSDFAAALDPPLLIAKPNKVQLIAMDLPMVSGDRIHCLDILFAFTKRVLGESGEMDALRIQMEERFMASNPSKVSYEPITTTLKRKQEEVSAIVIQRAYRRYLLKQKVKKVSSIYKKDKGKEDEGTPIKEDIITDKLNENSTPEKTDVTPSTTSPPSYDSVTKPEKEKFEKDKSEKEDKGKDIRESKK
T2 sequence (P08104 whole entry, looked up, other chains not shown): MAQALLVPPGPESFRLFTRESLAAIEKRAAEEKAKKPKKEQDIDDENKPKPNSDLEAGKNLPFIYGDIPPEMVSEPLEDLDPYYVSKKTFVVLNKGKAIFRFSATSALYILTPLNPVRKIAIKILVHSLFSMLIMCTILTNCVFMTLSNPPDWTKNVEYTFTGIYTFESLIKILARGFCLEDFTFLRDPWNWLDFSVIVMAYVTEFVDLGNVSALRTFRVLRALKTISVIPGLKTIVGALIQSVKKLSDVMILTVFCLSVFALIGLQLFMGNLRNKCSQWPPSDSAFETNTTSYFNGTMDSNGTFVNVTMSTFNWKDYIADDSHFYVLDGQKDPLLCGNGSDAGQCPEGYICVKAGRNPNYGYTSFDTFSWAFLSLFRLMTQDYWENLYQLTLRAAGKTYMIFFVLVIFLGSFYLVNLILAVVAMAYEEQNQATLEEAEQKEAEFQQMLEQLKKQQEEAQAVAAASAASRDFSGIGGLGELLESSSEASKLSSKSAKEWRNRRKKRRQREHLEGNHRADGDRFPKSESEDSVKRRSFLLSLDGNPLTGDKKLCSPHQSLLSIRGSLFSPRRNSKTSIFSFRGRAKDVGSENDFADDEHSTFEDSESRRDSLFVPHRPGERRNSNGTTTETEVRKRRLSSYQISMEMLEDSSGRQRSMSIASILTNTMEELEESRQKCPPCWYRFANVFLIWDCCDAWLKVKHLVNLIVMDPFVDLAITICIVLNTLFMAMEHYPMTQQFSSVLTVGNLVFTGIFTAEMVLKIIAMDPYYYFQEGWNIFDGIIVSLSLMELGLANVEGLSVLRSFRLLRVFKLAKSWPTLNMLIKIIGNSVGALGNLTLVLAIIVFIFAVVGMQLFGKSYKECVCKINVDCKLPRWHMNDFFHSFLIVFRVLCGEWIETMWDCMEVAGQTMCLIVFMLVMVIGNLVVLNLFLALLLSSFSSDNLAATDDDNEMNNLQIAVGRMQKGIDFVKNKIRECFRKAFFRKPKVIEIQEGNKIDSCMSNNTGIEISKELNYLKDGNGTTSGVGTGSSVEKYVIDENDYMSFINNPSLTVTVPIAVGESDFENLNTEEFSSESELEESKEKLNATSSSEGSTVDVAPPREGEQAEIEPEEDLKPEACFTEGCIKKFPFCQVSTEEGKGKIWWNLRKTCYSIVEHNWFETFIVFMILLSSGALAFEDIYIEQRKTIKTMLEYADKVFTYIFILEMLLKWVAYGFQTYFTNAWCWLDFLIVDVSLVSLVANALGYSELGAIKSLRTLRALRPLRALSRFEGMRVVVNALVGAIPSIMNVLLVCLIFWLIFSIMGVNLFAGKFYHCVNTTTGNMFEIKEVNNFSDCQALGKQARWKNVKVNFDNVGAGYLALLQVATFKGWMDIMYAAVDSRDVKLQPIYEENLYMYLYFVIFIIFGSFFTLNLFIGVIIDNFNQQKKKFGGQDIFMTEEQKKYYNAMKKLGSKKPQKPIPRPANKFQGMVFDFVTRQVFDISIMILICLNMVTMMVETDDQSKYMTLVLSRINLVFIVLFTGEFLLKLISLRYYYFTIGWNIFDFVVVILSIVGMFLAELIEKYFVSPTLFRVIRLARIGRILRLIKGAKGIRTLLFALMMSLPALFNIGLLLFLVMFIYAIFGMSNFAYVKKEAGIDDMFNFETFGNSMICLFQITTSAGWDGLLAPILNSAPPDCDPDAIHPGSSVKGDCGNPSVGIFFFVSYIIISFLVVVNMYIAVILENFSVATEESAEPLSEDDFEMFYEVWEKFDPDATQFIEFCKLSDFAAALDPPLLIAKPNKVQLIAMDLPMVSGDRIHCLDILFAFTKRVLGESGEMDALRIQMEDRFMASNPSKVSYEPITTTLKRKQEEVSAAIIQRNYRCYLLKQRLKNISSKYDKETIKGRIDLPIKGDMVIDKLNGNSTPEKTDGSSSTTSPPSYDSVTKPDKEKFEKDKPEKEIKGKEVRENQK

`COC(C)CN1CCC2(C)c3cc(O)ccc3C[C@@H]1C2(C)C` (stereo partly specified): in assay [1], the IC50 (commonly the concentration at which inhibition is half-maximal) was more than 10000 nmol/L. Also, the inhibition – broadly, the change of the read-out against control, counted positive when it falls – in [2] was 29%. Moreover, the ED50 in assay [3] turned out to be 0.1 mg/kg. Moreover, the Ki in assay [4] stood at 6010 nM.
In [4], `CN(c1nc2ccccc2s1)C1CCN(C[C@H](O)COc2ccc(F)c(F)c2)CC1` [LUBELUZOLE] had a Ki of 203 nM.
`CC12CCN(CCc3ccccc3)[C@@H](Cc3cc(O)ccc31)C2(C)C`: the IC50 in assay [1] is 5029 nmol/L. In assay [4], the Ki is 1290 nM.
In the case of `CO[C@H](C)CN1CCC2(C)c3cccc(O)c3C[C@@H]1C2(C)C`, the IC50 in assay [1] is 4153 nmol/L. In [3], this compound came in with an ED50 of 0.8 mg/kg. The same compound gave a Ki in assay [4] of 3310 nM.
In [1], `COC(C)CN1CCC2(C)c3c(O)cccc3C[C@@H]1C2(C)C` (stereo partly specified) showed an IC50 of more than 10000 nmol/L. The same compound registered an inhibition in assay [2] of 23%. This compound yielded a Ki in [4] of 8990 nM.
`CC1[C@H]2Cc3c(O)cccc3C1(C)CCN2C[C@@H](C)OCc1ccccc1` (stereo partly specified) returned an IC50 in [1] of 452 nmol/L. Also, the ED50 in assay [3] (setting [13]) came out at 3.1 mg/kg. In addition, the Ki in [4] came out at 153 nM.
`C[C@H](CN1CCC2(C)c3ccc(O)cc3C[C@@H]1C2(C)C)OCc1ccccc1` yielded an IC50 in assay [1] of 3177 nmol/L. Besides, in assay [3] (setting [13]), the ED50 amounted to 35.3 mg/kg. In assay [4], this compound showed a Ki of 382 nM.
As to `C[C@H](CN1CCC2(C)c3ccc(O)cc3C[C@H]1C2(C)C)Oc1ccccc1`, the IC50 in assay [1] came out at 6340 nmol/L. The Ki in assay [4] was determined as 864 nM.
As for `CO[C@@H](C)CN1CCC2(C)c3cccc(O)c3C[C@H]1C2(C)C`, the IC50 in assay [1] was more than 10000 nmol/L. For the same compound, the inhibition in assay [5] is 52%; in [2] it was 25%. This compound came in with a Ki in assay [4] of 10000 nM.
Take `C[C@@H](CN1CCC2(C)c3ccc(O)cc3C[C@H]1C2(C)C)OCc1ccccc1`: the IC50 in [1] is 4516 nmol/L. Besides, in assay [3] (setting [13]), the ED50 is more than 100 mg/kg. The same compound yielded a Mice in assay [6] of 30%. The compound further yielded a Ki in assay [4] of 1870 nM.
For `C[C@@H](CN1CCC2(C)c3cccc(O)c3C[C@@H]1C2(C)C)OCC1CCCCC1`, in that order: 975 nmol/L, more than 30 mg/kg, 0% and 208 nM.
For `C[C@@H](CN1CCC2(C)c3cccc(O)c3C[C@H]1C2(C)C)OCc1ccccc1`, in that order: 1289 nmol/L, more than 100 mg/kg, 40% and 1330 nM.
For `C[C@H](CN1CCC2(C)c3cccc(O)c3C[C@H]1C2(C)C)OCc1ccccc1`, in that order: 3772 nmol/L, more than 100 mg/kg, 40% and 1490 nM.
In assay [1], `Cc1cccc(C)c1OCC(C)N` (stereo unspecified) [MEXILETINE] yielded an IC50 of 47000 nmol/L. The compound also showed a Ki in assay [4] of 22700 nM.
Regarding `C[C@@H](CN1CCC2(C)c3ccc(O)cc3C[C@H]1C2(C)C)Oc1ccccc1`, the 50% inhibitory concentration (IC50) in [1] was 6464 nmol/L. Besides, the ED50 in [3] (setting [13]) was more than 100 mg/kg. In assay [6], the Animals is given as 0%. In [4], this compound had a Ki of 1530 nM.
Consider `CC12CCN(CCOCc3ccccc3)[C@H](Cc3c(O)cccc31)C2(C)C`, for which the IC50 in assay [1] is 379 nmol/L. Besides, the Ki was more than 10000 nM l-1 in assay [7]; 217 nM l-1 in assay [8]; 60 nM l-1 in [9]; more than 10000 nM l-1 in assay [10]; 20 nM in assay [4]. For the same compound, the ED50 in assay [3] (setting [13]) was found to be 2.1 mg/kg.
In assay [1], `Cc1ccc(-c2nc(CN3CCN(C(c4ccccc4)c4ccccc4)CC3)c(C)[nH]2)cc1` [LIFARIZINE] had an IC50 of 494 nmol/L. This compound yielded a Ki in assay [4] of 259 nM.
On to `C[C@H](CN1CCC2(C)c3cccc(O)c3C[C@@H]1C2(C)C)OCc1ccccc1`, for which, in [1], the IC50 came out at 922 nmol/L. Moreover, the Ki is more than 10000 nM l-1 in assay [7]; 391 nM l-1 in assay [8]; 500 nM l-1 in assay [9]; more than 10000 nM l-1 in assay [11]; 114 nM in [4]. Besides, the ED50 in assay [3] (setting [13]) was determined as 9.4 mg/kg.
`C[C@@H](CN1CCC2(C)c3ccc(O)cc3C[C@@H]1C2(C)C)OCc1ccccc1`: in assay [1], the IC50 came to 2300 nmol/L. Further, the ED50 in assay [3] (setting [13]) worked out at 10.1 mg/kg. Also, the Ki in [4] is 312 nM.
In the case of `CO[C@@H](C)CN1CCC2(C)c3ccccc3C[C@@H]1C2(C)C`, the IC50 in assay [1] is ~ 10000 nmol/l. The same compound gave an inhibition in assay [2] of 52%. In assay [4], the Ki was found to be 4700 nM.
Consider `C[C@H](CN1CCC2(C)c3cccc(O)c3C[C@@H]1C2(C)C)OCC1CCCCC1`, for which the IC50 in assay [1] stood at 1481 nmol/L. In [12], the ED50 is more than 30 mg/kg. Also, the Mice in assay [6] turned out to be 0%. The compound also yielded a Ki in assay [4] of 241 nM.
In [1], `C[C@@H](CN1CCC2(C)c3cccc(O)c3C[C@@H]1C2(C)C)OCc1ccccc1` registered an IC50 of 322 nmol/L. For the same compound, the Ki in [7] is more than 10000 nM l-1; in assay [8], 660 nM l-1; in assay [9] it was 449 nM l-1; in assay [11] it was more than 10000 nM l-1; in assay [4] it was 43 nM. In addition, the ED50 in assay [3] (setting [13]) turned out to be 6.1 mg/kg.
Turning to `C[C@H](CN1CCC2(C)c3ccc(O)cc3C[C@@H]1C2(C)C)Oc1ccccc1`, the IC50 in assay [1] is 6024 nmol/L. In assay [4], this compound returned a Ki of 662 nM.
For the compound `C[C@@H](CN1CCC2(C)c3ccc(O)cc3C[C@@H]1C2(C)C)Oc1ccccc1`, the IC50 in assay [1] stood at 5799 nmol/L. The ED50 in [3] (setting [13]) was more than 30 mg/kg. In assay [6], this compound came in with an Animals of 0%. Besides, in assay [4], the Ki stood at 149 nM.
As for `CC1[C@H]2Cc3c(O)cccc3C1(C)CCN2C[C@H](C)OCc1ccccc1` (stereo partly specified), the IC50 in assay [1] is 134 nmol/L. For the same compound, in [3] (setting [13]), the ED50 worked out at 2.4 mg/kg. The same compound came in with a Ki in assay [4] of 54 nM.
Turning to `COC(C)CN1CCC2(C)c3ccc(O)cc3C[C@@H]1C2(C)C` (stereo partly specified), in [1], the IC50 was more than 10000 nmol/L. Moreover, the inhibition worked out at 45% in [5] and 21% in assay [2]. Moreover, the ED50 in assay [3] amounted to 0.7 mg/kg. Also, the Ki in [4] was more than 10000 nM.
For the compound `CC(CN1CCC2(C)C[C@@H]1Cc1c(O)cccc12)OCc1ccccc1` (stereo partly specified), the IC50 in [1] worked out at 255 nmol/L. Besides, the ED50 in [3] (setting [13]) was found to be 2.2 mg/kg. In assay [4], this compound registered a Ki of 47 nM.
Consider `CO[C@@H](C)CN1CCC2(C)c3cccc(O)c3C[C@@H]1C2(C)C`, for which the IC50 in assay [1] amounted to 3190 nmol/L. This compound also gave an ED50 in assay [3] of 1 mg/kg. Also, in assay [4], the Ki is 783 nM.
The compound `CO[C@H](C)CN1CCC2(C)c3cccc(O)c3C[C@H]1C2(C)C` gave a 50% inhibitory concentration (IC50) in [1] of more than 10000 nmol/L. Also, the results for the inhibition in assay [5] and in assay [2] were 48% and 42%, respectively. In [4], this compound registered a Ki of 10000 nM.
For the compound `COc1ccc2c(c1)[C@]13CCCC[C@@H]1[C@H](C2)N(C)CC3` [DEXTROMETHORPHAN], in assay [1], the IC50 was more than 10000 nmol/L. The inhibition in assay [2] amounted to 5%. This compound yielded a Ki in [4] of 4800 nM.
As to `C[C@H](CN1CCC2(C)c3ccc(O)cc3C[C@H]1C2(C)C)OCc1ccccc1`, the IC50 in assay [1] was 2676 nmol/L. Moreover, the ED50 in assay [3] (setting [13]) was more than 100 mg/kg. In addition, the Mice in [6] came out at 30%. The Ki in assay [4] was 1230 nM.

The values are drawn from ChEMBL document CHEMBL1135973, “Synthesis and structure-activity relationships of 6,7-benzomorphan derivatives as use-dependent sodium channel blockers for the treatment of stroke” (J Med Chem, 2002).
